Test results from ChEMBL document CHEMBL2069265, “Synthesis and biological evaluation of optically active conjugated γ- and δ-lactone derivatives” (2012).
Converted amounts (≈) assume the structure as drawn. The source made the active and inactive calls. No cut-off for these calls is given here.

Assays:
Bacillus subtilis [1] = assay: Antibacterial activity against Bacillus subtilis ATCC 6633 after 24 hrs; assay type: functional
Pseudomonas aeruginosa [2] = assay: Antibacterial activity against Pseudomonas aeruginosa ATCC 9027 at 10 to 100 mg/ml after 24 hrs by disc diffusion method; assay type: functional, organism-based
How it was run: (§1)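 Modified disc diffusion: LB agar plates seeded at 10^6 cells/mL; 6 mm filter discs soaked in 50 µL of compound at 10–100 mg/mL in DMSO or methanol, placed on plates, 37 °C for 24 h. Inhibition zone ≥7 mm scored susceptible. Solvent discs tested; positive controls gentamicine, streptomycine or nystatin discs at 10 mg/mL.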

[3] = system: Radical scavenging activity; assay: Antioxidant activity assessed as DPPH radical scavenging activity at 10 to 80 uM; assay type: functional
How it was run: (§2)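 DPPH radical scavenging per Blois; compounds 10–80 µM in methanol (some runs 10–200 µM, values reported at 80 µM). Absorbance at 517 nm; scavenging % = (A517 control − A517 sample)/A517 control × 100. Alpha tocopherol as control. Means ± SD of three parallel measurements.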

Staphylococcus aureus [4] = assay: Antibacterial activity against Staphylococcus aureus ATCC 6538 after 24 hrs; assay type: functional
Bacillus subtilis [5] = assay: Antibacterial activity against Bacillus subtilis ATCC 6633 at 10 to 100 mg/ml after 24 hrs by disc diffusion method; assay type: functional; how it was run: as §1
Candida albicans [6] = assay: Antifungal activity against Candida albicans ATCC 10231 at 10 to 100 mg/ml after 24 hrs by disc diffusion method; assay type: functional; how it was run: as §1
Pseudomonas aeruginosa [7] = assay: Antibacterial activity against Pseudomonas aeruginosa ATCC 9027 after 24 hrs; assay type: functional, organism-based
Escherichia coli [8] = assay: Antibacterial activity against Escherichia coli ATCC 3509 after 24 hrs; assay type: functional
Candida albicans [9] = assay: Antifungal activity against Candida albicans ATCC 10231 after 24 hrs; assay type: functional
Staphylococcus aureus [10] = assay: Antibacterial activity against Staphylococcus aureus ATCC 6538 at 10 to 100 mg/ml after 24 hrs by disc diffusion method; assay type: functional; how it was run: as §1
Escherichia coli [11] = assay: Antibacterial activity against Escherichia coli ATCC 3509 at 10 to 100 mg/ml after 24 hrs by disc diffusion method; assay type: functional; how it was run: as §1
Liver microsomes = assay: Antioxidant activity in Wistar rat liver microsomes assessed as reduction of lipid peroxidase activity by TBA assay; assay type: functional; set-up: concentration or dose not given beside the values; conditions: Microsome
How it was run: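 TBA assay of lipid peroxidation in liver microsomes isolated from three Wistar rats, following Raj et al.; reduced lipid peroxidase activity taken as antioxidant activity, expressed as %.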

[12] = Metal chelating activity of the compound assessed as ratio of Fe2+ concentration to compound concentration; assay type: functional
How it was run: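 Fe3+ reducing activity by modified ferrozine method; [Fe2+] calculated from extinction coefficient 27,900 M-1cm-1 of Fe(ferrozine)2+ complex, expressed as µM Fe2+ per µM compound. Means ± SD of three parallel measurements.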

[13] = system: Radical scavenging activity; assay: Antioxidant activity assessed as DPPH radical scavenging activity at 80 uM; assay type: functional; how it was run: as §2
Bacillus subtilis [14] = assay: Antibacterial activity against Bacillus subtilis ATCC 6633 at 50 mg/ml after 24 hrs by disc diffusion method; assay type: functional, organism-based
How it was run: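 Disc diffusion on LB agar plates inoculated with 10^6 cells/mL. 6 mm filter discs saturated with 50 µL of compound solution (10–100 mg/mL in DMSO or methanol), placed on plates and incubated at 37 °C for 24 h. Inhibition zone diameter read; zones of 7 mm or more scored as susceptible. Solvent discs tested; gentamicine disc (10 mg/mL) as positive control.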

Escherichia coli [15] = assay: Antibacterial activity against Escherichia coli ATCC 3509 at 50 mg/ml after 24 hrs by disc diffusion method; assay type: functional; conditions: ATCC 3509, 24 h, read-out: DIZ
How it was run: (§3)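 Disc diffusion on LB agar seeded at 10^6 cells/mL. 6 mm discs are saturated with 50 µL compound solution in DMSO or methanol and incubated at 37 °C for 24 h. Inhibition zones of 7 mm or more are counted as susceptible. Solvent discs are run, with streptomycine discs (10 mg/mL) as positive control.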

Staphylococcus aureus [16] = assay: Antibacterial activity against Staphylococcus aureus ATCC 6538 at 50 mg/ml after 24 hrs by disc diffusion method; assay type: functional; conditions: ATCC 6538, 24 h, read-out: DIZ; how it was run: as §3
[17] = system: Radical scavenging activity; assay: Antioxidant activity assessed as DPPH radical scavenging activity at 11 uM; assay type: functional
How it was run: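 DPPH radical scavenging at 11 µM compound in methanol, absorbance at 517 nm; % scavenging calculated from control versus sample A517. Alpha tocopherol control; mean ± SD of three parallel measurements.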

[18] = system: Radical scavenging activity; assay: Antioxidant activity assessed as DPPH radical scavenging activity at 11 to 1000 uM; assay type: functional
How it was run: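 DPPH scavenging in methanol, read as loss of absorbance at 517 nm, value obtained over 1000–11 µM compound; % = (A517 control − A517 sample)/A517 control × 100. Alpha tocopherol control; three parallel measurements, means ± SD.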

Compound | MIC (Bacillus subtilis [1]; ATCC 6633, 24 h) [µg/mL] | diameter of the inhibition zone (DIZ) (Pseudomonas aeruginosa [2]) | Activity [3] | MIC (Staphylococcus aureus [4]; ATCC 6538, 24 h) [µg/mL] | diameter of the inhibition zone (DIZ) (Bacillus subtilis [5]) | diameter of the inhibition zone (DIZ) (Candida albicans [6]) | MIC (Pseudomonas aeruginosa [7]) | MIC (Escherichia coli [8]; ATCC 3509, 24 h) [µg/mL] | MIC (Candida albicans [9]; ATCC 10231, 24 h) [µg/mL] | diameter of the inhibition zone (DIZ) (Staphylococcus aureus [10]) | diameter of the inhibition zone (DIZ) (Escherichia coli [11]) | Activity (Liver microsomes) | Ratio [12] | MIC (Bacillus subtilis [1]) | MIC (Staphylococcus aureus [4]) | MIC (Escherichia coli [8]) | MIC (Candida albicans [9]) | further results
CC1=CC[C@H](c2cccs2)OC1=O | 25 (≈ 129 µM) | inactive | inactive | 25 (≈ 129 µM) | 7 mm | 9 mm | inactive | 25 (≈ 129 µM) | 25 (≈ 129 µM) | 10 mm | 9 mm | inactive | – | – | – | – | – | –
O=C1C=CC[C@@H](c2ccco2)O1 | – | inactive | – | – | inactive | inactive | inactive | – | – | inactive | inactive | 7.45% | 0 | inactive | inactive | inactive | inactive | Activity [13]: 38%
Cc1c(C)c2c(c(C)c1O)CC[C@@](C)(CCC[C@H](C)CCC[C@H](C)CCCC(C)C)O2 | – | – | 66.2% | – | – | – | – | – | – | – | – | – | – | – | – | – | – | –
O=C1C=C[C@@H](c2cccs2)O1 | – | inactive | inactive | – | inactive | inactive | inactive | – | – | inactive | inactive | 54.7% | 0.015 | inactive | inactive | inactive | inactive | –
O=C1C=CCC(c2cccs2)O1 (racemic) | 10 (≈ 55.5 µM) | inactive | – | 30 (≈ 166 µM) | 8.5 mm | 9 mm | inactive | 20 (≈ 111 µM) | 25 (≈ 139 µM) | 8.5 mm | 8.5 mm | – | – | – | – | – | – | –
O=C1C=CC[C@H](c2ccco2)O1 | – | inactive | inactive | – | inactive | inactive | inactive | – | – | inactive | inactive | 9% | 0.0092 | inactive | inactive | inactive | inactive | –
GENTAMICIN | – | – | – | – | – | – | – | – | – | – | – | – | – | – | – | – | – | inhibition zone (IZ) (Bacillus subtilis [14]): 17 mm
CN[C@@H]1[C@H](O[C@H]2[C@H](O[C@H]3[C@H](O)[C@@H](O)[C@H](N=C(N)N)[C@@H](O)[C@@H]3N=C(N)N)O[C@@H](C)[C@]2(O)C=O)O[C@@H](CO)[C@H](O)[C@H]1O [STREPTOMYCIN] | – | – | – | – | – | – | – | – | – | – | – | – | – | – | – | – | – | zone of inhibition at 50000 µg/mL (Escherichia coli [15]): 18 mm; zone of inhibition at 50000 µg/mL (Staphylococcus aureus [16]): 15 mm
CC1=C[C@@H](c2cccs2)OC1=O | – | inactive | – | – | inactive | inactive | inactive | 25 (≈ 139 µM) | – | inactive | 9.5 mm | – | – | inactive | inactive | – | inactive | Activity [17]: 50.6%
O=C1C=CC[C@H](c2cccs2)O1 | 50 (≈ 277 µM) | inactive | inactive | 40 (≈ 222 µM) | 7 mm | 7 mm | inactive | 50 (≈ 277 µM) | 40 (≈ 222 µM) | 8.5 mm | 7 mm | inactive | 0.04 | – | – | – | – | –
O=C1C=CC(c2cccs2)O1 (racemic) | – | inactive | inactive | – | inactive | 9 mm | inactive | – | 100 (≈ 602 µM) | inactive | inactive | 58.8% | 0.44 | inactive | inactive | inactive | – | –
CC1=CCC(c2cccs2)OC1=O (racemic) | – | inactive | – | 25 (≈ 129 µM) | inactive | 12 mm | inactive | 12 (≈ 61.8 µM) | 25 (≈ 129 µM) | 7.5 mm | 8 mm | – | – | inactive | – | – | – | Activity [18]: 7.11%
O=C1C=CCC(c2ccco2)O1 (racemic) | – | inactive | – | – | inactive | inactive | inactive | – | – | inactive | inactive | 24.5% | 0 | inactive | inactive | inactive | inactive | Activity [13]: 38.1%
O=C1C=CC[C@@H](c2cccs2)O1 | 20 (≈ 111 µM) | inactive | 14% | 50 (≈ 277 µM) | 8.5 mm | 7 mm | inactive | 30 (≈ 166 µM) | 30 (≈ 166 µM) | 7 mm | 8.5 mm | inactive | 0 | – | – | – | – | –
CC1=CC[C@@H](c2cccs2)OC1=O | 25 (≈ 129 µM) | inactive | inactive | 25 (≈ 129 µM) | 11 mm | 9 mm | inactive | 25 (≈ 129 µM) | 25 (≈ 129 µM) | 7 mm | 8 mm | inactive | – | – | – | – | – | –
CC1=CC(c2cccs2)OC1=O (racemic) | – | inactive | – | – | inactive | 7.5 mm | inactive | – | 25 (≈ 139 µM) | inactive | inactive | – | – | inactive | inactive | inactive | – | Activity [17]: 93.3%
